Holding throughout (type): ADME, organism-based
Common to all, as to conditions: in vivo

Data set [1] can be described thus: Clearance in Sprague-Dawley rat at 25 mg/kg, po administered as single dose by LC/MS/MS analysis. The gist of the method: (§1)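 Male naïve Sprague–Dawley rats (n=3) received a single 25 mg kg−1 oral gavage dose in 5% ethanol/45% PEG 400/50% water. EDTA-K2 blood was sampled over 24 h post-dose. Plasma levels were measured by LC/MS/MS after acetonitrile protein precipitation, and parameters came from two-compartment analysis.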

Data set [2] is described as follows: Half life in Sprague-Dawley rat at 25 mg/kg, po administered as single dose by LC/MS/MS analysis. The gist of the method:
as §1

The nature of data set [3]: Cmax in Sprague-Dawley rat at 25 mg/kg, po administered as single dose by LC/MS/MS analysis. Further details: dose 25 mg/kg, route po. The gist of the method:
as §1

The record followed here is ChEMBL document CHEMBL5329183, “Naphthylthiazoles: a class of broad-spectrum antifungals” (RSC Med Chem, 2023).

`Cc1nc(-c2ccc3ccccc3c2)sc1-c1nnc(N[C@@H]2CCCC[C@H]2N)o1` (relative stereo) had a CL/F in data set [1] of 5.33 mL/min. The molecule further had a half-life in data set [2] of 3.6 h. In data set [3], this molecule came in with a Cmax of 9400 ng/mL.
